According to ChEMBL document CHEMBL3102739, “Synthesis and antiproliferative activity of conformationally restricted 1,2,3-triazole analogues of combretastatins in the sea urchin embryo model and against human cancer cell lines” (Bioorg Med Chem, 2014):

Key:
[1] = tested on: MDA-MB-468; assay: Growth inhibition of human MDA-MB-468 cells after 48 hrs by SRB assay; assay type: functional; conditions: MDA-MB-468, 48 h
[2] = Growth inhibition of human Hs578T cells after 48 hrs by SRB assay; assay type: functional; conditions: Hs-578T
[3] = tested on: BT-549; assay: Growth inhibition of human BT549 cells after 48 hrs by SRB assay; assay type: functional; conditions: BT-549, 48 h
[4] = tested on: MDA-MB-231; assay: Growth inhibition of human MDA-MB-231 cells after 48 hrs by SRB assay; assay type: functional; conditions: MDA-MB-231, 48 h
[5] = tested on: DU-145; assay: Growth inhibition of human DU145 cells after 48 hrs by SRB assay; assay type: functional; conditions: DU-145, 48 h
[6] = tested on: MCF7; assay: Growth inhibition of human MCF7 cells after 48 hrs by SRB assay; assay type: functional; conditions: MCF7, 48 h
[7] = Growth inhibition of human UO31 cells after 48 hrs by SRB assay; assay type: functional; conditions: UO-31, 48 h
[8] = tested on: PC-3; assay: Growth inhibition of human PC3 cells after 48 hrs by SRB assay; assay type: functional; conditions: PC-3, 48 h
[9] = Growth inhibition of human RXF393 cells after 48 hrs by SRB assay; assay type: functional; conditions: RXF 393, 48 h
[10] = tested on: SN12C; assay: Growth inhibition of human SN12C cells after 48 hrs by SRB assay; assay type: functional
[11] = tested on: ACHN; assay: Growth inhibition of human ACHN cells after 48 hrs by SRB assay; assay type: functional
[12] = tested on: CAKI-1; assay: Growth inhibition of human CAKI-1 cells after 48 hrs by SRB assay; assay type: functional; conditions: CAKI-1, 48 h
[13] = tested on: 786-0; assay: Growth inhibition of human 786-0 cells after 48 hrs by SRB assay; assay type: functional; conditions: 786-0, 48 h
[14] = tested on: A498; assay: Growth inhibition of human A498 cells after 48 hrs by SRB assay; assay type: functional; conditions: A498, 48 h
[15] = tested on: SK-OV-3; assay: Growth inhibition of human SKOV3 cells after 48 hrs by SRB assay; assay type: functional; conditions: SK-OV-3, 48 h
[16] = Growth inhibition of human NCI-ADR-RES cells after 48 hrs by SRB assay; assay type: functional
[17] = tested on: OVCAR-8; assay: Growth inhibition of human OVCAR8 cells after 48 hrs by SRB assay; assay type: functional; conditions: OVCAR-8, 48 h
[18] = Growth inhibition of human OVCAR4 cells after 48 hrs by SRB assay; assay type: functional; conditions: OVCAR-4, 48 h
[19] = Growth inhibition of human OVCAR5 cells after 48 hrs by SRB assay; assay type: functional; conditions: OVCAR-5, 48 h
[20] = tested on: OVCAR-3; assay: Growth inhibition of human OVCAR3 cells after 48 hrs by SRB assay; assay type: functional; conditions: OVCAR-3, 48 h
[21] = tested on: IGROV-1; assay: Growth inhibition of human IGROV1 cells after 48 hrs by SRB assay; assay type: functional; conditions: IGROV-1, 48 h
[22] = Growth inhibition of human UACC257 cells after 48 hrs by SRB assay; assay type: functional; conditions: UACC-257, 48 h
[23] = tested on: UACC-62; assay: Growth inhibition of human UACC62 cells after 48 hrs by SRB assay; assay type: functional; conditions: UACC-62, 48 h
[24] = tested on: SK-MEL-5; assay: Growth inhibition of human SK-MEL-5 cells after 48 hrs by SRB assay; assay type: functional; conditions: SK-MEL-5, 48 h
[25] = tested on: SK-MEL-28; assay: Growth inhibition of human SK-MEL-28 cells after 48 hrs by SRB assay; assay type: functional; conditions: SK-MEL-28, 48 h
[26] = tested on: MDA-MB-435; assay: Growth inhibition of human MDA-MB-435 cells after 48 hrs by SRB assay; assay type: functional; conditions: MDA-MB-435, 48 h
[27] = tested on: M14; assay: Growth inhibition of human M14 cells after 48 hrs by SRB assay; assay type: functional; conditions: M14, 48 h
[28] = tested on: SNB-75; assay: Growth inhibition of human SNB75 cells after 48 hrs by SRB assay; assay type: functional; conditions: SNB-75, 48 h
[29] = Growth inhibition of human SF539 cells after 48 hrs by SRB assay; assay type: functional; conditions: SF-539, 48 h
[30] = tested on: SNB-19; assay: Growth inhibition of human SNB19 cells after 48 hrs by SRB assay; assay type: functional; conditions: SNB-19, 48 h
[31] = tested on: SF-295; assay: Growth inhibition of human SF295 cells after 48 hrs by SRB assay; assay type: functional; conditions: SF-295, 48 h
[32] = tested on: SF-268; assay: Growth inhibition of human SF268 cells after 48 hrs by SRB assay; assay type: functional; conditions: SF-268, 48 h
[33] = tested on: SW-620; assay: Growth inhibition of human SW620 cells after 48 hrs by SRB assay; assay type: functional; conditions: SW-620, 48 h
[34] = tested on: KM12; assay: Growth inhibition of human KM12 cells after 48 hrs by SRB assay; assay type: functional; conditions: KM12, 48 h
[35] = tested on: HT-29; assay: Growth inhibition of human HT-29 cells after 48 hrs by SRB assay; assay type: functional; conditions: HT-29, 48 h
[36] = tested on: HCT-15; assay: Growth inhibition of human HCT15 cells after 48 hrs by SRB assay; assay type: functional; conditions: HCT-15, 48 h
[37] = Growth inhibition of human HCC2998 cells after 48 hrs by SRB assay; assay type: functional; conditions: HCC 2998, 48 h
[38] = tested on: HCT-116; assay: Growth inhibition of human HCT116 cells after 48 hrs by SRB assay; assay type: functional; conditions: HCT-116, 48 h
[39] = tested on: COLO 205; assay: Growth inhibition of human COLO205 cells after 48 hrs by SRB assay; assay type: functional; conditions: COLO 205, 48 h
[40] = tested on: NCI-H522; assay: Growth inhibition of human NCI-H522 cells after 48 hrs by SRB assay; assay type: functional; conditions: NCI-H522, 48 h
[41] = tested on: NCI-H460; assay: Growth inhibition of human NCI-H460 cells after 48 hrs by SRB assay; assay type: functional; conditions: NCI-H460, 48 h
[42] = tested on: NCI-H322M; assay: Growth inhibition of human NCI-H322M cells after 48 hrs by SRB assay; assay type: functional
[43] = tested on: NCI-H226; assay: Growth inhibition of human NCI-H226 cells after 48 hrs by SRB assay; assay type: functional; conditions: NCI-H226, 48 h
[44] = tested on: HOP-62; assay: Growth inhibition of human HOP62 cells after 48 hrs by SRB assay; assay type: functional; conditions: HOP-62, 48 h
[45] = tested on: A549; assay: Growth inhibition of human A549 cells after 48 hrs by SRB assay; assay type: functional; conditions: A549, 48 h
[46] = tested on: RPMI-8226; assay: Growth inhibition of human RPMI8226 cells after 48 hrs by SRB assay; assay type: functional; conditions: RPMI-8226, 48 h
[47] = tested on: SR; assay: Growth inhibition of human SR cells after 48 hrs by SRB assay; assay type: functional
[48] = tested on: MOLT-4; assay: Growth inhibition of human MOLT4 cells after 48 hrs by SRB assay; assay type: functional; conditions: MOLT-4, 48 h
[49] = tested on: K562; assay: Growth inhibition of human K562 cells after 48 hrs by SRB assay; assay type: functional; conditions: K562, 48 h
[50] = tested on: CCRF-CEM; assay: Growth inhibition of human CCRF-CEM cells after 48 hrs by SRB assay; assay type: functional
[51] = tested on: HL-60(TB); assay: Growth inhibition of human HL-60(TB) cells after 48 hrs by SRB assay; assay type: functional; conditions: HL-60, 48 h
[52] = tested on: Paracentrotus lividus; assay: Antimitotic activity against sea urchin embryo free-swimming blastula model assessed as embryo spinning compound treated at 8 to 10 hrs post-fertilization measured after 0.25 to 20 hrs; assay type: functional, Blastula stage
[53] = tested on: Paracentrotus lividus; assay: Antimitotic activity against sea urchin embryo model assessed as cleavage arrest of fertilized egg compound treated at 8 to 20 mins post-fertilization and 45 to 55 mins prior to first mitotic cycle completion measured 2.5 to 5.5 hrs post-fertilization; assay type: functional
How it was run: (§1)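 Fertilized eggs are exposed 8–20 min after fertilization to 2-fold decreasing concentrations. Stocks are 10 mM in DMSO, then diluted 10-fold in 95% EtOH; final DMSO is at most 0.05% and EtOH at most 1%. Embryos are kept as a monolayer, up to 2000 embryos/mL, in filtered seawater at room temperature. The value is the threshold concentration giving cleavage alteration, embryo death before hatching or full mitotic arrest. Duplicates were run.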

[54] = tested on: Paracentrotus lividus; assay: Antimitotic activity against sea urchin embryo model assessed as cleavage alteration of fertilized egg compound treated at 8 to 20 mins post-fertilization and 45 to 55 mins prior to first mitotic cycle completion measured 2.5 to 5.5 hrs post-fertilization; assay type: functional; how it was run: as §1
[55] = tested on: TK-10; assay: Growth inhibition of human TK10 cells after 48 hrs by SRB assay; assay type: functional; conditions: TK-10, 48 h
[56] = tested on: NCI-H23; assay: Growth inhibition of human NCI-H23 cells after 48 hrs by SRB assay; assay type: functional; conditions: NCI-H23, 48 h

COc1ccc(-c2cnnn2-c2cc(OC)c3c(c2)OCO3)cc1
GI50 [1]: 62 nM
GI50 [2]: 154 nM
GI50 [3]: 160 nM
GI50 [4]: 135 nM
GI50 [5]: 232 nM
GI50 [6]: 47 nM
GI50 [7]: 692 nM
GI50 [8]: 150 nM
GI50 [9]: 157 nM
GI50 [10]: 486 nM
GI50 [11]: 607 nM
GI50 [12]: 98 nM
GI50 [13]: 363 nM
GI50 [14]: 49 nM
GI50 [15]: 271 nM
GI50 [16]: 38 nM
GI50 [17]: 284 nM
GI50 [18]: 4170 nM
GI50 [19]: 374 nM
GI50 [20]: 53 nM
GI50 [21]: 123 nM
GI50 [22]: 74.9 µM
GI50 [23]: 72 nM
GI50 [24]: 235 nM
GI50 [25]: 725 nM
GI50 [26]: 22 nM
GI50 [27]: 61 nM
GI50 [28]: 119 nM
GI50 [29]: 95 nM
GI50 [30]: > 100 µM
GI50 [31]: 73 nM
GI50 [32]: 611 nM
GI50 [33]: 56 nM
GI50 [34]: 60 nM
GI50 [35]: 40 nM
GI50 [36]: 45 nM
GI50 [37]: 258 nM
GI50 [38]: 64 nM
GI50 [39]: 53 nM
GI50 [40]: 21 nM
GI50 [41]: 55 nM
GI50 [42]: 673 nM
GI50 [43]: 4670 nM
GI50 [44]: 125 nM
GI50 [45]: 88 nM
GI50 [46]: 253 nM
GI50 [47]: 41 nM
GI50 [48]: 122 nM
GI50 [49]: 41 nM
GI50 [50]: 132 nM
GI50 [51]: 51 nM
EC [52]: 0.5 µM
EC [53]: 0.1 µM
EC [54]: 0.01 µM

COc1ccc(-c2nn[nH]c2-c2cc(OC)c3c(c2)OCO3)cc1
GI50 [1]: 19 nM
GI50 [2]: 22 nM
GI50 [3]: 121 nM
GI50 [4]: 45 nM
GI50 [5]: 32 nM
GI50 [6]: < 10 nM
GI50 [7]: 51 nM
GI50 [8]: 35 nM
GI50 [55]: 14.7 µM
GI50 [9]: 17 nM
GI50 [10]: 61 nM
GI50 [11]: 40 nM
GI50 [12]: 11 nM
GI50 [13]: 32 nM
GI50 [14]: < 10 nM
GI50 [15]: 23 nM
GI50 [16]: < 10 nM
GI50 [17]: 40 nM
GI50 [18]: 518 nM
GI50 [19]: 49 nM
GI50 [20]: 10 nM
GI50 [21]: 23 nM
GI50 [22]: 23 µM
GI50 [23]: < 10 nM
GI50 [24]: 29 nM
GI50 [25]: 35 nM
GI50 [26]: < 10 nM
GI50 [27]: 13 nM
GI50 [28]: 16 nM
GI50 [29]: 17 nM
GI50 [31]: < 10 nM
GI50 [32]: 101 nM
GI50 [33]: 14 nM
GI50 [34]: 23 nM
GI50 [35]: 34 nM
GI50 [36]: < 10 nM
GI50 [37]: 44 nM
GI50 [38]: 19 nM
GI50 [39]: 255 nM
GI50 [40]: < 10 nM
GI50 [41]: 11 nM
GI50 [42]: 57 nM
GI50 [56]: 33 nM
GI50 [43]: 294 nM
GI50 [44]: < 10 nM
GI50 [45]: 24 nM
GI50 [46]: 33 nM
GI50 [47]: < 10 nM
GI50 [48]: 63 nM
GI50 [49]: < 10 nM
GI50 [50]: 26 nM
GI50 [51]: 23 nM
EC [52]: 0.05 µM
EC [53]: 0.002 µM
EC [54]: 0.0005 µM
